Six compounds from ChEMBL document CHEMBL3244010, “Isolation, synthesis, and biological activity of five metabolites of danazol” (J Med Chem, 1977) can be followed below.

The nature of data set [1]: Drug metabolism in rhesus monkey assessed as 17-hydroxy-17alpha-pregn-4-en-20-yn-3-one level in urine at 50 mg/kg, po bid after 24 hrs by TLC analysis. It counts as ADME, organism-based, Macaca mulatta. Further details: dose 50 mg/kg, route oral. As to conditions: in vivo.
Data set [2] deals with Homo sapiens. Description: Drug metabolism in human assessed as 17-hydroxy-2alpha-(hydroxymethyl)-17apregn-4-en-20-yn-3-one level in urine at 800 mg, po after 24 hrs by TLC analysis. It counts as ADME, organism-based. The conditions noted are these: in vivo. In a few lines:
(§1)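 Urine was collected from one subject given 800 mg/day orally for 7 days. Metabolites were isolated from the urine, purified in separate chromatographic systems, and identified against synthetic reference material by UV spectra in methanol and by mass spectra.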

Data set [3] has as its system Homo sapiens. Nature of the data set: Drug metabolism in human assessed as 17-hydroxy-2-(hydroxymethyl)-17alpha-pregna-1,4-dien-20-yn-3-one level in urine at 800 mg, po after 24 hrs by TLC analysis. As to conditions: in vivo. The format is ADME, organism-based. In a few lines:
as §1

Data set [4] concerns Homo sapiens. Description: Drug metabolism in human assessed as 6beta,17-dihydroxy-2alpha-(hydroxymethyl)-17alpha-pregn-4-en-20-yn-3-one level in urine at 800 mg, po after 24 hrs by TLC analysis. It counts as ADME, organism-based. The conditions noted are these: in vivo. In a few lines:
as §1

Data set [5] deals with Homo sapiens. Nature of the data set: Drug metabolism in human assessed as 6beta,17-dihydroxy-2-(hydroxymethyl)-17alpha-pregna-1,4-dien-20-yn-3-one level in urine at 800 mg, po after 24 hrs by TLC analysis. It counts as ADME, organism-based. As to conditions: in vivo. The method, boiled down:
as §1

The subject of data set [6] is Rattus norvegicus. Description: Inhibition of pituitary gonadotropin activity in rat assessed as decrease of ventral prostate weight at 100 mg/kg, po for 14 days. The format is functional, organism-based. Further details: dose 100 mg/kg. As to conditions: Pituitary gland. The method, boiled down: (§2)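 Mature male rats were dosed orally at 100 mg/kg in ethanol-oil vehicle for 14 days. Ventral prostate, seminal vesicle and testicular weights were then compared against controls for significance.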

For data set [7], the system named is Rattus norvegicus. Nature of the data set: Inhibition of pituitary gonadotropin activity in rat assessed as decrease of seminal vesicles weight at 100 mg/kg, po for 14 days. As to conditions: Pituitary gland. Further details: dose 100 mg/kg. The format is functional, organism-based. The method, boiled down:
as §2

Data set [8] deals with Rattus norvegicus. Description: Inhibition of pituitary gonadotropin activity in rat assessed as decrease of testicular weight at 100 mg/kg, po for 14 days. The format is functional, organism-based. Further details: dose 100 mg/kg. The conditions noted are these: Pituitary gland. The method, boiled down:
as §2

Data set [9] deals with Rattus norvegicus. Description: Inhibition of pituitary gonadotropin activity in rat assessed as decrease of ovarian weight at 20 mg/kg, sc for 14 days. The conditions noted are these: Pituitary gland.
In data set [10] the test system is Rattus norvegicus. Nature of the data set: Inhibition of pituitary gonadotropin activity in rat assessed as decrease of number of vaginal estrous days at 20 mg/kg, sc for 14 days. As to conditions: Pituitary gland.
For data set [11], the system named is Homo sapiens. Description: Drug metabolism in human assessed as metabolite level treated with 800 mg, po of danazol in urine after 24 hrs by TLC analysis. The format is ADME, organism-based. The conditions noted are these: in vivo. In a few lines:
as §1

In data set [12] the test system is Rattus norvegicus. Description: Inhibition of pituitary gonadotropin activity in rat assessed as decrease of ovarian weight at 50 mg/kg, sc for 14 days. The conditions noted are these: Pituitary gland.
Data set [13] deals with Rattus norvegicus. Description: Inhibition of pituitary gonadotropin activity in rat assessed as decrease of number of vaginal estrous days at 50 mg/kg, sc for 14 days. The conditions noted are these: Pituitary gland.
The test system of data set [14] is Rattus norvegicus. Nature of the data set: Inhibition of pituitary gonadotropin activity in rat assessed as decrease of ovarian weight at 25 mg/kg, sc for 14 days. As to conditions: Pituitary gland.
Data set [15] deals with Rattus norvegicus. Nature of the data set: Inhibition of pituitary gonadotropin activity in rat assessed as decrease of number of vaginal estrous days at 25 mg/kg, sc for 14 days. The conditions noted are these: Pituitary gland.
Data set [16] is described as follows: Drug metabolism in rhesus monkey assessed as metabolite level in urine treated with at 50 mg/kg, po bid of danazol after 24 hrs by TLC analysis. It counts as ADME, organism-based, Macaca mulatta. Further details: dose 50 mg/kg, route oral. The conditions noted are these: in vivo.

Calls of active or inactive are those of the source. The calls are words filed in the database; no cut-off is given here.

`C#C[C@]1(O)CC[C@H]2[C@@H]3CCC4=Cc5oncc5C[C@]4(C)[C@H]3CC[C@@]21C` [DANAZOL]: the Drug metabolism result in data set [1], in data set [2], in data set [3], in [4] and in data set [5] was “metabolite_detected” each time. For the same compound, the inhibition entry in data set [6], in [7], in data set [8], in [9] and in [10] was “Active” throughout.

As to `C#C[C@]1(O)CC[C@H]2[C@@H]3CCC4=CC(=O)[C@H](CO)C[C@]4(C)[C@H]3CC[C@@]21C`, the Drug metabolism result in [11] is given as “metabolite_detected”. Besides, the inhibition entry in data set [6], in data set [7], in [8], in [12] and in [13] was “inactive” in each case.

In the case of `C#C[C@]1(O)CC[C@H]2[C@@H]3C[C@@H](O)C4=CC(=O)[C@H](CO)C[C@]4(C)[C@H]3CC[C@@]21C`, the Drug metabolism result in data set [11] was “metabolite_detected”. Moreover, the inhibition result in data set [6], in data set [7], in data set [8], in data set [12] and in data set [13] was “inactive” each time.

Turning to `C#C[C@]1(O)CC[C@H]2[C@@H]3CCC4=CC(=O)C(CO)=C[C@]4(C)[C@H]3CC[C@@]21C`, the Drug metabolism result in [11] is recorded as “metabolite_detected”. The inhibition result in data set [6], in data set [7], in [8], in data set [14] and in data set [15] was “inactive” each time.

On to `C#C[C@]1(O)CC[C@H]2[C@@H]3C[C@@H](O)C4=CC(=O)C(CO)=C[C@]4(C)[C@H]3CC[C@@]21C`, for which the Drug metabolism result in data set [11] was “metabolite_detected”. Besides, the inhibition entry in data set [6], in [7], in data set [8], in data set [12] and in data set [13] was “inactive” each time.

On to `C#C[C@]1(O)CC[C@H]2[C@@H]3CCC4=CC(=O)CC[C@]4(C)[C@H]3CC[C@@]21C` [ETHISTERONE], for which, in data set [16], the Drug metabolism result is recorded as “metabolite_detected”. The inhibition result in data set [6], in data set [7], in data set [8], in data set [14] and in data set [15] was “inactive” throughout.
